Only some compounds are listed: those with a hit (about 2.5% of all), similar ones and a draw of the others.
TRPC4 PAM = allosteric potentiators of mouse TRPC4 channel; B-score at 10 µM; HEK293 TRPC4beta/mu-opioid, DAMGO EC20, Fluo-4 Ca2+ flux; active compounds read high; AID 2227; Q9QUQ5; 310,000 compounds, 0.42% hits;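 active means B-score of calcium response area above 5 SD of library B-scores, with initial fluorescence ratio within 5 SD of library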;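 further: B-score of integrated fluorescence ratio over time as area under calcium response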
TRPC4 agonist = activators of mouse TRPC4 channel; Q9QUQ5; HEK293 TRPC4beta/mu-opioid, Fluo4 calcium fluorescence; active compounds read high; B-score at 10 µM; 310,000 compounds, 0.49% hits; AID 2237;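 active means B-score above 5 SD of library B-scores, and initial fluorescence ratio not above library mean plus 5 SD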;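 further: positive B-score marks a calcium rise read as TRPC4 activation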
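Assay system – TRPC4beta and mu-opioid receptor HEK293 stable cells · Measured by – Fluo4 fluorescence, kinetic · Schedule – dye loading 45 min room temperature, 110 s kinetic read · Read-out – B-scored integrated calcium fluorescence ratio · Controls – buffer and maximal DAMGO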
TRPC6 inhibitor = inhibitors of mouse TRPC6 channel; HEK293-TRPC6, membrane potential dye, ACh-evoked depolarization; active compounds read low; B-score at 10 µM; 310,000 compounds, 1.1% hits; AID 2553;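 active means B-score under library mean minus 3 SD, initial fluorescence not abnormally high, positive integrated signal ratio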;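 further: B-score derived from integrated fluorescence ratio over the kinetic read; more negative B-score means stronger inhibition of depolarization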
Target sequence (Q61143 whole entry, looked up): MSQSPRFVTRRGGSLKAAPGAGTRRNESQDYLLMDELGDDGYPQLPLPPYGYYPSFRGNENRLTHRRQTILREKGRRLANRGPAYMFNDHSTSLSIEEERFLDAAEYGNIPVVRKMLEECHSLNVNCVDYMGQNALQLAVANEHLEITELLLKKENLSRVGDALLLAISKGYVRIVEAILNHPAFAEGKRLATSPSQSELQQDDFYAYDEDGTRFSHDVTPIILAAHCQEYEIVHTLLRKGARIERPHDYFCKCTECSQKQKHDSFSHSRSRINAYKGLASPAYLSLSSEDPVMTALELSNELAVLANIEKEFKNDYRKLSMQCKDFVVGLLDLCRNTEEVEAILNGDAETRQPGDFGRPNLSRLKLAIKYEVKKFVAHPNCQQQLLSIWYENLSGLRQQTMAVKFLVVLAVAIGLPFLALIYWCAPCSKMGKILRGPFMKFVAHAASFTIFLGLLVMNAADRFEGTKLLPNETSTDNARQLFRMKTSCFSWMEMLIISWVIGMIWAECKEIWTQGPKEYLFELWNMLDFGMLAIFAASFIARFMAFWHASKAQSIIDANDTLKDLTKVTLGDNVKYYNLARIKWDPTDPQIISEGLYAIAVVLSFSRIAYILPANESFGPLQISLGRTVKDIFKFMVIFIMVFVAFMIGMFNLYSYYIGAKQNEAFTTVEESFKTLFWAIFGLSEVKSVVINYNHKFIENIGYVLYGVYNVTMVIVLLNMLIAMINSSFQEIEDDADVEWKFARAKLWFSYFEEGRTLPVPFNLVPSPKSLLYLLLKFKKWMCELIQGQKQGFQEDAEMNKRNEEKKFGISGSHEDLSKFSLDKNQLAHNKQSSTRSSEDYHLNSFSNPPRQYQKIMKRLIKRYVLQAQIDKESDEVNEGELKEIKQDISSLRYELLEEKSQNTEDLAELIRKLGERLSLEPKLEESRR
TRPC6 activator = activators of mouse TRPC6 channel | Q61143 | HEK293-TRPC6 membrane potential dye fluorescence; active compounds read high | B-score at 10 µM | 310,000 compounds, 0.13% hits;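 active means B-score of the integrated fluorescence ratio above library mean plus 3 SD, and starting fluorescence ratio within library mean plus 5 SD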;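 further: higher score means more depolarization so channel activation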
TRPC4 inh = blocks the mouse TRPC4 cation channel | HEK293 TRPC4beta/mu-opioid, DAMGO-evoked Fluo4 calcium flux; active compounds read low | B-score at 10 µM | 300,000 compounds, 0.39% hits;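 active means B-score over 3 SD under the library average, no early fluorescence shift, positive overall ratio signal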
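Signal: kinetic Fluo4 fluorescence imaging of calcium influx. Material: stable TRPC4beta/mu-opioid receptor HEK293 cells. Probe or stimulus: DAMGO in two steps, submaximal then maximal.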
DSG3 Ab inh = human desmoglein-3 autoantibody binding inhibition; P32926; DSG3-coupled beads, scFv-anti-DSG3-GFP binding, flow cytometry; active compounds read low; binding (percent of control), % at 10 µM; 310,000 compounds, 0.48% hits; AID 588358;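 active means binding more than 3 SD below its plate's average and above zero; inconclusive means below that plate limit but binding exactly zero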;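 further: hits lower antibody fragment binding to DSG3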
TRPC4 sel inh 2 = mouse TRPC4 off-target activity of TRPC6 inhibitors, second screen; HEK293 TRPC4/MOR, membrane potential dye fluorescence; channel activated by saturating DAMGO dose; shares compounds with TRPC6 inhibitor; inhibition, % at 10 µM; AID 2776; 920 compounds, 42% hits;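 active means compounds whose fluorescence signal differed from control wells by over 3 SD, either direction, in both duplicate plates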
TRPC4 spec = tests whether TRPC6 inhibitors also affect mouse TRPC4; shares compounds with TRPC6 inhibitor; activity change, negative = inhibition, % at 10 µM; HEK293 TRPC4/mu-opioid, membrane potential fluorescence; 920 compounds, 61% hits;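 active means rise or fall in signal beyond 3 SD of buffer-only wells in both replicate plates, either sign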;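 further: integrated kinetic ratio of fluorescence range over baseline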
HEK293 MPD ctr 2-1 = second check of TRPC6 inhibitor effects in parental HEK293 cells; shares compounds with TRPC6 inhibitor; parental HEK293 membrane potential dye fluorescence; maximal acetylcholine challenge after compound addition; signal change vs control, % at 10 µM; 920 compounds, 31% hits;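 active means membrane potential signal moving either way by over 3 SD of the maximum-effect control, in both duplicate plates, meaning non-specific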
HEK293 MPD ctr-1 = checks TRPC6 inhibitor effects in parental HEK293 cells; shares compounds with TRPC6 inhibitor; parental HEK293 membrane potential dye fluorescence; membrane potential signal change, % at 10 µM; 920 compounds, 60% hits; AID 2780;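 active means membrane potential signal shifting up or down by more than 3 SD of buffer-only wells, on both duplicate plates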
HEK293 MPD ctr-2 = counter-screen for TRPC6 modulators: effect in parental HEK293 cells | shares compounds with TRPC6 inhibitor | membrane potential dye fluorescence | membrane potential signal change, % at 10 µM | 2,400 compounds, 51% hits;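 active means membrane potential signal moves up or down beyond 5 SD from buffer-only wells, on both duplicate plates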
HEK293 MPD ctr 2-2 = second check of TRPC6 modulator effects in parental HEK293 cells | 2,400 compounds, 14% hits | inhibition, % at 10 µM | shares compounds with TRPC6 inhibitor | membrane potential dye fluorescence; after compound, maximal acetylcholine stimulation;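 active means membrane potential signal drops by more than 5 SD from the mean control signal, in both duplicate plates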;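 further: plate controls were acetylcholine ECmax control wells for no effect and buffer only wells for full effect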
TRPC4/MOR mod = selectivity of TRPC6 modulators against mouse TRPC4; shares compounds with TRPC6 inhibitor; HEK293 TRPC4/mu-opioid, membrane potential fluorescence; percent change from control (negative = decrease, positive = increase), % at 10 µM; 2,400 compounds, 69% hits; AID 488927;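 active means membrane potential signal moved up or down beyond 5 SD of buffer control wells, in both duplicate plates, actives on both sides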;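 further: plate controls were assay buffer wells for no effect and DAMGO maximal-effect wells for full effect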
TRPC4 ctr inh 2 = second selectivity test of TRPC6 modulators against mouse TRPC4 | shares compounds with TRPC6 inhibitor | HEK293 TRPC4/mu-opioid, membrane potential dye fluorescence; stimulated with maximal-effect DAMGO | inhibition, % at 10 µM | 2,400 compounds, 55% hits | AID 488928;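 active means drop in membrane potential signal beyond 5 SD of the control wells in both duplicate plates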;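 further: TRPC4 counter screen for TRPC6 hits run under conditions tuned for TRPC6 not TRPC4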
TRPC6 block conf = mouse TRPC6 inhibitor confirmation; AID 488960; 3,300 compounds, 43% hits; inhibition, % at 10 µM; HEK293-TRPC6, membrane potential dye, ACh-evoked depolarization; shares compounds with TRPC6 inhibitor;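 active means fluorescence ratio falls more than 5 SD below the full-stimulation control mean, in both duplicate runs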;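 further: integrated fluorescence ratio of peak minus minimum over baseline after agonist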
TRPC6 act conf = confirmation of mouse TRPC6 activators. shares compounds with TRPC6 inhibitor. HEK293-TRPC6 membrane potential dye fluorescence, FDSS. activation, % at 10 µM. 2,800 compounds, 11% hits. AID 488961;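 active means ratio signal rise beyond 5 SD above unstimulated control wells' mean, seen in both duplicate runs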;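 further: plate controls were buffer EC0 wells for no effect and acetylcholine ECmax response for full effect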
An asterisk follows results filed as active; i = inactive; ? = inconclusive; / = not tested or not shown; + = active, no number.

SMILES | TRPC4 PAM | TRPC4 agonist | TRPC6 inhibitor | TRPC6 activator | TRPC4 inh | DSG3 Ab inh | HEK293 MPD ctr-2 | HEK293 MPD ctr 2-2 | TRPC4/MOR mod | TRPC4 ctr inh 2 | TRPC6 block conf | TRPC6 act conf | others
Cc1ccccc1C(=O)NC1CC2CCCC(C1)N2Cc1ccccc1Cl (configuration not stated) | / | / | / | / | / | 107 | / | / | / | / | / | /
CCOC(=O)c1c(CN2CCN(C)CC2)n(C)c2cc(Br)c(OC)cc12 | i | i | -5.5* | i | i | 103 | -113%* | i | -22%* | 72%* | 44%* | i
CCn1ccnc1CN(C)C(=O)c1cc(COc2ccccc2SC)on1 | i | i | -7.5* | i | i | 101 | / | / | / | / | i | / | TRPC4 sel inh 2=i;TRPC4 spec=4.0%*;HEK293 MPD ctr 2-1=i;HEK293 MPD ctr-1=7.0%*
OCCN=c1cc(-c2ccccc2)oc2ccc(Cl)cc12 | i | i | -8.8* | i | i | 110 | / | / | / | / | 55%* | i | TRPC4 sel inh 2=67%*;TRPC4 spec=-28%*;HEK293 MPD ctr 2-1=i;HEK293 MPD ctr-1=-356%*
COc1cc(C2C3=C(COC3=O)Oc3cc4c(cc32)OCO4)ccc1O (configuration not stated) | / | / | / | / | / | 84 | / | / | / | / | / | /
CCN(C(=O)c1ccc(S(=O)(=O)N2CCCCC2)cc1)C1CCS(=O)(=O)C1 (configuration not stated) | i | i | i | i | i | 90 | / | / | / | / | / | /
Cc1ccc(-n2ncc(C(=O)Nc3cc(Cl)cc(Cl)c3)c2C2CCNCC2)cc1C | i | i | -6.9* | i | i | 89 | / | / | / | / | i | i | TRPC4 sel inh 2=64%*;TRPC4 spec=-12%*;HEK293 MPD ctr 2-1=i;HEK293 MPD ctr-1=i
O=c1cc(-c2ccccc2)oc2ccc(Cl)cc12 | / | / | / | / | / | 88 | / | / | / | / | / | /
CC(=O)Nc1ccc(N2C(=O)CSC2c2ccccc2[N+](=O)[O-])cc1 (configuration not stated) | i | i | i | i | i | 102 | / | / | / | / | / | /
Cc1cc(C)n(CCNC(=O)CC2C(=O)NCCN2Cc2ccccc2C(F)(F)F)n1 (configuration not stated) | i | i | i | i | i | 105 | / | / | / | / | / | /
CCOC(=O)c1c(N=CN(C)C)c2cc([N+](=O)[O-])cnc2n1C | i | i | -5.7* | i | i | 97 | -146%* | i | -23%* | 44%* | 54%* | i
Cc1cc(C)c(S(=O)(=O)N(C)CC(=O)NCc2ccncc2)c(C)c1 | i | i | i | i | i | 96 | / | / | / | / | / | /
COCCn1c(SC(C)C(=O)Nc2ccc(Cl)cn2)nnc1-c1ccncc1 (configuration not stated) | i | i | i | i | i | 110 | / | / | / | / | / | /
C#CCOCCOCCOCCNc1nc(N2CCN(C(=O)[C@H]([C@@H](C)CC)n3cc([C@@H](N)Cc4ccc(O)cc4)nn3)CC2)nc(N2CCN(C(=O)[C@H]([C@@H](C)CC)n3cc([C@@H](N)Cc4ccc(O)cc4)nn3)CC2)n1 | i | i | -6* | i | i | 107 | -102%* | i | -28%* | i | i | i
CCN1CCN(c2cc(C)nc(-c3ccccc3O)n2)CC1 | i | i | i | i | i | 100 | / | / | / | / | / | /
FC(F)Sc1ccc(-n2c(-c3ccc(Cl)cc3)c[n+]3c2CCC3)cc1 | i | i | i | i | i | 106 | / | / | / | / | / | /
c1ccc2cc(OCCOCCOc3ccc4ccccc4c3)ccc2c1 | i | i | i | i | i | 98 | / | / | / | / | / | /
O=c1[nH]c(/C=C/c2ccc(Cl)cc2Cl)c([N+](=O)[O-])c(=O)[nH]1 | i | i | i | i | i | 121 | / | / | / | / | / | /
Cc1ccc(O)c(C(=O)c2cc(C#N)c(=O)n(-c3c(C)n(C)n(-c4ccccc4)c3=O)c2)c1 | i | i | i | i | i | 105 | / | / | / | / | / | /
CCCCCOC(=O)c1ccc(NC(=O)c2cccc(NC(=O)c3ccccc3C(=O)O)c2)cc1 | i | i | i | 14* | i | 116 | i | i | 15%* | i | / | 200%*
CC(C)c1ccc(S(=O)(=O)N2CCN(C(=O)c3cccc(F)c3)CC2)cc1 | i | i | i | 17* | i | 99 | i | i | 20%* | i | / | 186%*
CC(C)Cc1nnc(NC(=O)c2ccc3c(=O)n4c(nc3c2)CCC4)s1 | i | i | -7.7* | i | i | 27 | / | / | / | / | i | i | TRPC4 sel inh 2=i;TRPC4 spec=-15%*;HEK293 MPD ctr 2-1=i;HEK293 MPD ctr-1=-280%*
COc1ccc(S(=O)(=O)N2CCc3cc(OC)c(OC)cc3C2)cc1 | i | i | -7.1* | i | i | 92 | / | / | / | / | i | i | TRPC4 sel inh 2=i;TRPC4 spec=i;HEK293 MPD ctr 2-1=i;HEK293 MPD ctr-1=i
CCOC(=O)c1cc2c(=O)n3ccccc3nc2n(Cc2ccccc2)c1=N | i | i | -7.9* | i | i | 102 | -146%* | i | -32%* | 42%* | i | i

Compound activity (PubChem)
